APJ antagonist = blocks the human apelin receptor APJ; CHO-K1 APJ beta-arrestin complementation, luminescence; inhibition, % at 20 µM; 330,000 compounds, 0.32% hits; AID 2521;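 active means inhibition above about 40% at 20 µM, limit read from the data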;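 further: cells challenged with 10 nM apelin-13 agonist together with compound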
Beta2AR agonist = human beta-2 adrenergic receptor agonism by FAP. Am2.2-beta2AR cells, FAP receptor internalization, flow cytometry. 340,000 compounds, 0.43% hits. response, % (test concentration not listed);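 active means response above a set limit, near 3 SD of response in nonfluorescent compounds, cut at about 42% in these data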
Target sequence (P07550 whole entry, looked up): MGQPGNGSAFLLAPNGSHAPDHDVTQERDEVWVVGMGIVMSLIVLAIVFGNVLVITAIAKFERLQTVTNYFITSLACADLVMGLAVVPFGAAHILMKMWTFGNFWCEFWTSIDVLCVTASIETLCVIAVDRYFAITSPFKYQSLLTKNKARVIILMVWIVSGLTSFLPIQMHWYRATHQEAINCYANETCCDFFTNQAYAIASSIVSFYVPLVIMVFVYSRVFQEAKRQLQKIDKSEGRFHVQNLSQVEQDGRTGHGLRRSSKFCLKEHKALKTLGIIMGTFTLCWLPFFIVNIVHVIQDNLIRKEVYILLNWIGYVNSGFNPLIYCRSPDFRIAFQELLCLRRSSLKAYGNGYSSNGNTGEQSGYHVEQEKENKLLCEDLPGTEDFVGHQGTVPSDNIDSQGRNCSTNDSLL
EBI2 antag = EBI2 (human) antagonism; EBI2 beta-arrestin recruitment, luminescence, 7a,25-OHC stimulated; inhibition, % at 5 µM; 360,000 compounds, 0.81% hits; AID 651636; P32249; in the data active means inhibition above about 38%;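 further: enzyme fragment complementation signal reports receptor beta-arrestin coupling in cells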
CXCR6 block = inhibitors of human CXCR6 receptor. O00574. CHO-K1 PathHunter CXCR6 beta-arrestin, luminescence. inhibition, % at 20 µM. 360,000 compounds, 0.36% hits. AID 602244; in the data active means inhibition above about 34%, passing the limit was not always enough;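 further: antagonist mode with CXCL16 agonist at 10 nM final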
CCR6 antag = antagonists of human CCR6 receptor | P51684 | CHO-K1 CCR6 PathHunter beta-arrestin, luminescence, CCL20-stimulated | inhibition, % at 20 µM | 340,000 compounds, 0.49% hits | AID 493098;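 active means compounds whose inhibition of the agonist-driven luminescence signal at 20 µM reaches about 50%, limit read from the data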;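 further: cells stimulated with CCL20 at 14 nM final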
APJ ag = agonists of human APJ apelin receptor; P35414; CHO-K1 APJ PathHunter beta-arrestin, luminescence; 0% DMSO wells, 100% apelin; activation, % at 20 µM; 330,000 compounds, 0.11% hits; AID 2520;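 active means activation more than six SD over the plate average, tested at 20 µM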
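Material: CHO-K1 APJ beta-arrestin complementation cell line; Input: cell density 1000 per well; Incubation: compound stimulation 90 min at 25 °C, detection 60 min; Signal: luminescence from split beta-galactosidase complementation, Galacton Star/Emerald II substrate; Controls: DMSO-only wells as negative, 10 nM Apelin-13 as positive control.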
Large screens that a line does not name were inactive. In the library only some 1.8% were active in any assay of this set; here they are far more common.

CCOC(=O)/C=C/C(=O)OCC(=O)NCc1ccccc1	Beta2AR agonist 44
Cc1ccc(NC(=O)CN(C)C(=O)CSc2nnc(C)s2)cc1	none
CC[C@]12c3[nH]c4ccc(Cl)cc4c3CCN1C(=O)[C@@H](CC(=O)NC/C=C(\C)CCC=C(C)C)C[C@@H]2C(=O)N1CCN(C(=O)C2CC2)CC1	none (no result: APJ antagonist, APJ ag)
COc1ccc(C(=O)NC(=S)N2CCOCC2)cc1Br	none
Cc1ccnc(SCC(=O)Nc2oc(-c3ccccc3)c(-c3ccccc3)c2C#N)n1	none
Cc1nnc(SCC(=O)N/N=C/c2cn(-c3ccccc3)nc2-c2ccccc2)n1-c1ccccc1	Beta2AR agonist 64
CC(C)C[C@H](N)c1nnc(S(=O)(=O)Cc2ccc(F)cc2)o1	CXCR6 block 42
CCCS(=O)(=O)N1CCc2ccc(NC(=O)C3CCCO3)cc2C1 (centres undefined)	none
COc1cccc(/C=N/Nc2nc(Nc3ccccc3)nc(-n3nc(C)cc3C)n2)c1O	EBI2 antag 65.6, CXCR6 block 57.0, CCR6 antag 67.4
Cc1ccc(NC(=O)COC(=O)CN2CCSC2=O)cc1Cl	none (no result: APJ antagonist, Beta2AR agonist, CCR6 antag, APJ ag)
O=C(c1ccc(-c2nnc(Nc3cccc(Cl)c3)c3ccccc23)cc1)N1C[C@H]2C[C@H](C1)c1cccc(=O)n1C2	Beta2AR agonist 74
O=C(Nc1nc2ccccc2n1CCOc1ccccc1)c1ccco1	none
O=C(Cc1ccccc1)N1CCC(c2ccccc2)C1 (centres undefined)	none
Cc1ccccc1CN1CCC(Oc2ccc(C(=O)N3CCCC3)cc2)CC1	none
Cc1cc(Br)ccc1SCC(=O)N1CCN(S(=O)(=O)c2ccccc2)CC1	EBI2 antag 83
COCCN(C(=O)c1ccc(N2C(=O)c3ccccc3C2=O)cc1)c1c(N)n(CC(C)C)c(=O)[nH]c1=O	none
CC1(C)C(=O)C=CC(=O)C(C)(C)C(=O)C=CC(=O)C(C)(C)C2=CC=C(O2)C(C)(C)C(=O)C=CC1=O	Beta2AR agonist 62, CCR6 antag 55 (no result: APJ antagonist, APJ ag)
CC(=O)NC(c1ccc(F)c(F)c1)c1nc(-c2ccccc2)cs1 (centres undefined)	none (no result: APJ antagonist, Beta2AR agonist, CCR6 antag, APJ ag)
O=C(NCC1CCCN(Cc2ccc3nonc3c2)C1)c1cccc(C(F)(F)F)c1 (centres undefined)	none
CCCNC(=O)C(Cc1ccccc1)NC(=O)c1ccc(-c2ccccc2)cc1 (centres undefined)	none
O=C(COc1ccc2ccc(=O)oc2c1)Nc1cc([N+](=O)[O-])ccc1F	Beta2AR agonist 60
COc1ccc(NS(=O)(=O)c2cc([N+](=O)[O-])ccc2N/N=C/c2c(C)[nH]c3ccccc23)cc1	CCR6 antag 57.7 (no result: APJ antagonist, APJ ag)
CCc1ccccc1OCC(=O)NNCC(=O)Nc1cccc(C#N)c1	none
Cc1ccc(OCCn2c(NC(=O)c3ccco3)nc3ccccc32)cc1	CXCR6 block 39
CNc1ccc(Cl)cc1S(=O)(=O)c1ccccc1[N+](=O)[O-]	none (no result: APJ antagonist, Beta2AR agonist, CCR6 antag, APJ ag)
CC1(C(=O)NS(=O)(=O)c2ccc(Cl)cc2)CCN1C(=O)c1ccco1 (centres undefined)	none (no result: APJ antagonist, Beta2AR agonist, CCR6 antag, APJ ag)
C/C(=N\NC(=O)C1CCCN(S(=O)(=O)c2ccccc2)C1)c1ccccn1 (centres undefined)	CXCR6 block 40 (no result: CCR6 antag)
O=[N+]([O-])c1ccc(O)c(/C=N/Nc2ccccn2)c1	EBI2 antag 64, CCR6 antag 61 (no result: APJ antagonist, APJ ag)
O=C(CCl)c1ccc2c(c1)CCN2C(=O)C1CCCCC1	CCR6 antag 53
CN1CCc2nc(SCc3ccc(Cl)cc3)c(C#N)c(-c3cccs3)c2C1	CCR6 antag 74 (no result: Beta2AR agonist, EBI2 antag, CXCR6 block)
O=C1C(Cc2ccccc2)Nc2ncnc(N3CCCCC3)c2N1Cc1ccc(Cl)cc1 (centres undefined)	CCR6 antag 51
CCCn1c(CNc2ccccc2O)nc2ccccc21	CCR6 antag 62
Cc1cccn2c(=O)c3cc(C(N)=S)c(=N)n(CCCOC(C)C)c3nc12	Beta2AR agonist 71
Cc1ccc([C@H]2C[C@@H](O)[C@H](n3cc(C4CC4)nn3)CN2C(=O)c2cccs2)cc1	none (no result: APJ antagonist, Beta2AR agonist, CCR6 antag, APJ ag)
Cc1ccc(-c2cc(-c3ccccc3)c(C#N)c(N)n2)o1	CCR6 antag 78
Cc1cccc(NC(=O)Oc2ccc(Cl)c3cccnc23)c1	CXCR6 block 46 (no result: APJ antagonist, Beta2AR agonist, CCR6 antag, APJ ag)
CC(C)[C@H](NC(=O)OCc1ccccc1)C(=O)OCC(=O)NCCc1ccccc1	none
CN1CCN(CCCNC(=O)c2ccc(/C=C3\Sc4ccccc4N(Cc4ccccc4F)C3=O)cc2)CC1	Beta2AR agonist 88.2 (no result: APJ antagonist, APJ ag)
